# Experimental data from PMC3788622 (Journal of Medicinal Chemistry, 2013).
# Entries after “also recorded” stand apart in the source; their conditions may differ.
# Legend:
# [1] = test system: male C57BL/6J mice; test: Escalating single dose subcutaneous injections: animal weight and behavior; format: in vivo, mouse; details: for Weight loss: single sc injection at 1, 3, and 10 mg/kg, observed 9 days
# Method in brief: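 Male C57BL/6J mice, 8 weeks old, were acclimatised 3 days after arrival. Groups of four received one sc dose of 1, 3 or 10 mg/kg in up to 200 μL 25% DMSO/saline. Doses were set by UV/vis using ε 69 500 M–1·cm–1 near 315 nm. Mice were weighed daily for 9 days, then sacrificed. Humane end point was visible duress or weight loss over 15% of starting weight.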
# [2] = test system: male C57BL/6J mice; test: Serum markers of liver and kidney damage after single subcutaneous injection; format: in vivo, mouse; details: single sc dose 1, 3, 10 mg/kg; dose stated in the value
# Method in brief: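 All mice from the single sc dose groups (1, 3, 10 mg/kg in 25% DMSO/saline, n = 4, 9-day observation) were bled retro-orbitally. Serum was obtained by centrifugation at 6000 rpm for 5 min. ALT, AST, total bilirubin, BUN and creatinine were measured externally, blinded to animal identity.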
# [3] = test system: male C57BL/6J mice; test: Histopathology after single subcutaneous injection; format: in vivo, mouse; details: for Organ toxicity by histopathology, overall: single sc dose, any dose level tested (1, 3, 10 mg/kg)
# Method in brief: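 After the single sc dose (1, 3 or 10 mg/kg, 25% DMSO/saline, 9-day observation), two representative mice per group were fixed in 10% formalin. A veterinary pathologist examined cecum, duodenum, heart, ileum, kidney, liver, lung, pancreas, spleen and stomach, blinded to animal identity.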
# [4] = Serum levels after subcutaneous injection; format: in vivo, mouse; details: male C57BL/6J mice, 10 mg/kg sc
# [5] = test system: male C57BL/6J mice; test: Serum markers of liver and kidney damage after multiple subcutaneous injections; format: in vivo, mouse; details: 1 mg/kg sc every 3 days, three injections
# Method in brief: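 Male C57BL/6J mice, 8 weeks old, were dosed in groups of three with 1 mg/kg sc every 3 days for three injections and sacrificed 2 days after the last. Weight was recorded on injection days and at the end point. Retro-orbital blood was spun at 6000 rpm for 5 min. Serum ALT, AST, total bilirubin, BUN and creatinine were assayed blinded.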
# [6] = test system: male C57BL/6J mice; test: Histopathology after multiple subcutaneous injections; format: in vivo, mouse
# [7] = test system: liver tissue of male C57BL/6J mice; test: Liver uptake of fluorescein-polyamide conjugates; format: in vivo, mouse; details: 50 nmol (∼3 mg/kg), sacrificed 24 h later
# [8] = test system: RPB1; test: RPB1 protein ELISA; format: cell-based; details: LNCaP cells
# Method in brief: (§1)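 LNCaP cells were treated with 10 μM test compound for 72 h. Controls were DMSO vehicle and 1 μM doxorubicin for 24 h. RPB1 was measured with an RPB1-specific ELISA kit and total p53 with a pan-p53 ELISA kit, each following the kit instructions, in biological triplicates.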
# [9] = test system: p53; test: p53 protein ELISA; format: cell-based; details: LNCaP cells
# Method in brief: as §1
# [10] = Liver microsomal stability; format: in vitro ADME; details: 1 mg/mL mouse liver microsomes, 37 °C, 60 min, with and without NADPH
# Method in brief: (§2)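 Test compound was incubated with 1 mg/mL human or mouse liver microsomes at 37 °C in 100 mM KH2PO4, 3 mM MgCl2, pH 7.4, with or without 2 mM NADPH. After 60 min, ice-cold methanol was added, samples sat on ice for 10 min or more, then were diluted with water and centrifuged. Analysis was by LC/MS/MS as percent remaining versus time zero, in duplicate.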
# [11] = Liver microsomal stability; format: in vitro ADME; details: 1 mg/mL human liver microsomes, 37 °C, 60 min, with and without NADPH
# Method in brief: as §2
# [12] = test system: p21, IGFBP3, and GADD45A; test: Quantitative RT-PCR of p53 responsive genes; format: cell-based; details: LNCaP cells, 1, 3, 10 μM, 72 h
# Method in brief: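 LNCaP cells were seeded at 50 000 per well, left to adhere 36–48 h, and treated with 1, 3 or 10 μM test compound for 72 h. Total RNA was extracted on columns and reverse transcribed. p21, IGFBP3 and GADD45A were quantified by SYBR Green real-time PCR relative to β-glucuronidase, in biological replicates.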
# [13] = test system: LNCaP cells; test: Alkaline comet assay; format: cell-based; details: 10 μM, 48 h
# Method in brief: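 LNCaP cells were seeded at 100 000 per well and left to adhere 36–48 h. They were then exposed to 10 μM test compound for 48 h, with 5 μM doxorubicin for 4 h as the comparator. DNA damage was assessed with a commercial comet kit after gentle harvest in PBS. Slides were imaged by confocal microscopy at 10×, and more than 100 comets were scored per condition as percentage of DNA in the tail.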
# [14] = test system: male C57BL/6J mice; test: Hematological analysis of wild-type mice after six injections; format: in vivo, mouse; details: six injections sc 1 mg/kg, before treatment vs at sacrifice
# Method in brief: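 Five healthy male C57BL/6J mice were bled retro-orbitally into K2EDTA tubes for baseline haematology and allowed 1 week to recover. They then received test compound 1 mg/kg sc in 20% DMSO/normal saline every 3 days for six injections. They were bled again 2 days after the final injection and euthanised. Serum and haematology samples were prepared separately; serum ALT, AST, total bilirubin, BUN and creatinine were measured. Data are the mean of five animals ± std.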
# [15] = 1 mg/kg sc every 3 days, three injections
# [16] = single sc dose 3 mg/kg, 3 mg/kg
structure (smiles),measurement,setting,value
Cn1cc2cc1C(=O)NCCCC(=O)Nc1cn(C)c(n1)C(=O)Nc1cc(n(C)c1)C(=O)Nc1cc(n(C)c1)C(=O)Nc1cc(n(C)c1)C(=O)NCC[C@@H](N)C(=O)Nc1cn(C)c(n1)C(=O)Nc1cc(n(C)c1)C(=O)Nc1cc(n(C)c1)C(=O)N2 [Polyamide 5],Weight loss,[1],did not cause significant weight loss; also recorded: less effect on animal weight than 1
same,Elevation of serum markers of liver and kidney damage (in words),[2],caused levels of ALT and AST to increase in a dose-dependent manner
same,"Organ toxicity by histopathology, overall",[3],did affect the kidney and liver
same,Serum bioavailability after subcutaneous injection,[4],bioavailable
"CN(CCCNC(=O)c1cccc(C(=O)O)c1)CCCNC(=O)c1cc(NC(=O)c2cc(NC(=O)c3cc(NC(=O)c4nc(NC(=O)C[C@@H](N)CNC(=O)c5cc(NC(=O)c6cc(NC(=O)c7cc(NC(=O)c8nccn8C)cn7C)cn6C)cn5C)cn4C)cn3C)cn2C)cn1C [Polyamide 2, ImPyPyPy-3-(R)^H2Nγ-ImPyPyPy∼NHMe∼IPA]",Weight loss,[1],significant weight loss only at 10 mg/kg
same,Elevation of serum markers of liver and kidney damage (in words),[2],"severe elevation of AST, ALT, and total bilirubin at 10 mg/kg and to a lesser extent at 3 mg/kg; also recorded: elevated BUN at 10 mg/kg"
same,Kidney lesions by histopathology (in words),[3]; single sc dose 3 mg/kg,"Moderate atypical tubular regeneration (karyomegaly, tubular attenuation, mitotic figures) and/or tubular epithelial necrosis and apoptosis"
same,Liver lesions by histopathology (in words),[3]; single sc dose 3 mg/kg,Mild hepatocellular necrosis and apoptosis
same,Liver lesions by histopathology (in words),[3]; single sc dose 10 mg/kg,diffuse hepatocellular necrosis and apoptosis
same,Spleen lesions by histopathology (in words),[3]; single sc dose 10 mg/kg,Mild lymphoid apoptosis in the white pulp of the spleen
same,Alteration of liver and kidney serum markers (in words),[5],elevated AST and ALT
same,Kidney lesions by histopathology (in words),[6]; [15],"mild variable tubular attenuation, karyomegaly, and epithelial necrosis and apoptosis"
same,Liver lesions by histopathology (in words),[6]; [15],mild multifocal hepatocellular necrosis and apoptosis
CC(=O)N[C@@H](CNC(=O)c1cc(NC(=O)c2cc(NC(=O)c3cc(NC(=O)c4nccn4C)cn3C)cn2C)cn1C)CC(=O)Nc1cn(C)c(C(=O)Nc2cc(C(=O)Nc3cc(C(=O)Nc4cc(C(=O)NCCCN(C)CCCNC(=S)Nc5ccc(-c6c7ccc(=O)cc-7oc7cc(O)ccc67)c(C(=O)O)c5)n(C)c4)n(C)c3)n(C)c2)n1 [Polyamide 9],Nuclear fluorescence in liver sections,[7],the most intense nuclear fluorescence in liver sections
"COc1cccc2c1C(=O)c1c(O)c3c(c(O)c1C2=O)C[C@@](O)(C(=O)CO)C[C@@H]3O[C@H]1C[C@H](N)[C@H](O)[C@H](C)O1 [doxorubicin, reference compound]",RPB1 protein level,"[8]; 1 μM, 24 h",decreases
same,Cellular level of p53 protein,"[9]; 1 μM, 24 h",increases
"CC(=O)N[C@@H](CNC(=O)c1cc(NC(=O)c2cc(NC(=O)c3cc(NC(=O)c4nccn4C)cn3C)cn2C)cn1C)CC(=O)Nc1cn(C)c(C(=O)Nc2cc(C(=O)Nc3cc(C(=O)Nc4cc(C(=O)NCCCN(C)CCCNC(=O)c5cccc(C(=O)O)c5)n(C)c4)n(C)c3)n(C)c2)n1 [Polyamide 4, ImPyPyPy-3-(R)^AcHNγ-ImPyPyPy∼NHMe∼IPA]",Behavior and appearance,"[1]; single sc injection, 3 mg/kg","hunched posture, loss of mobility, and acute morbidity"
same,Behavior and appearance,"[1]; single sc injection, 10 mg/kg","hunched posture, loss of mobility, and acute morbidity"
same,Dose tolerated (only tolerated at),"[1]; single sc injection, 1, 3, 10 mg/kg tested",1 mg/kg
same,Percent intact after 1 h incubation,[10],less than 5%
same,Elevation of serum markers of liver and kidney damage (in words),[2],"marked and severe elevations of AST, ALT, and total bilirubin at both 3 and 10 mg/kg; also recorded: significantly elevated creatinine and BUN at 10 mg/kg and elevated BUN at 3 mg/kg"
same,Kidney lesions by histopathology (in words),[3]; single sc dose 1 mg/kg,Milder tubular regeneration and karyomegaly
same,Liver lesions by histopathology (in words),[3]; single sc dose 1 mg/kg,Mild hepatocellular necrosis and apoptosis
same,Spleen lesions by histopathology (in words),[3]; single sc dose 3 mg/kg,Mild lymphoid apoptosis in the white pulp of the spleen
same,Kidney lesions by histopathology (in words),[3]; [16],"Moderate atypical tubular regeneration (karyomegaly, tubular attenuation, mitotic figures) and/or tubular epithelial necrosis and apoptosis"
same,Liver lesions by histopathology (in words),[3]; [16],multifocal bridging hepatocellular necrosis and apoptosis
same,Kidney lesions by histopathology (in words),[3]; single sc dose 10 mg/kg,"Moderate atypical tubular regeneration (karyomegaly, tubular attenuation, mitotic figures) and/or tubular epithelial necrosis and apoptosis"
same,Liver lesions by histopathology (in words),[3]; single sc dose 10 mg/kg,multifocal bridging hepatocellular necrosis and apoptosis
same,Spleen lesions by histopathology (in words),[3]; single sc dose 10 mg/kg,Mild lymphoid apoptosis in the white pulp of the spleen
same,Kidney lesions by histopathology (in words),"[6]; 1 mg/kg sc, two injections",hyaline droplet accumulation
same,Liver lesions by histopathology (in words),"[6]; 1 mg/kg sc, two injections",marked hepatocellular necrosis and apoptosis
same,Percent intact after 1 h incubation,[11],less than 5%
CC(=O)N[C@H](CCNC(=O)c1cc(NC(=O)c2cc(NC(=O)c3cc(NC(=O)c4nccn4C)cn3C)cn2C)cn1C)C(=O)Nc1cn(C)c(C(=O)Nc2cc(C(=O)Nc3cc(C(=O)Nc4cc(C(=O)NCCCN(C)CCCNC(=S)Nc5ccc(-c6c7ccc(=O)cc-7oc7cc(O)ccc67)c(C(=O)O)c5)n(C)c4)n(C)c3)n(C)c2)n1 [Polyamide 8],Nuclear fluorescence in liver sections,[7],less nuclear fluorescence in liver sections than the other FITC–polyamide conjugates
"CC(=O)N[C@H](CCNC(=O)c1cc(NC(=O)c2cc(NC(=O)c3cc(NC(=O)c4nccn4C)cn3C)cn2C)cn1C)C(=O)Nc1cn(C)c(C(=O)Nc2cc(C(=O)Nc3cc(C(=O)Nc4cc(C(=O)NCCCN(C)CCCNC(=O)c5cccc(C(=O)O)c5)n(C)c4)n(C)c3)n(C)c2)n1 [Polyamide 3, ImPyPyPy-2-(R)^AcHNγ-ImPyPyPy∼NHMe∼IPA]",RPB1 protein level,"[8]; 10 μM, 72 h",reduced RPB1 levels
same,Cellular level of p53 protein,"[9]; 10 μM, 72 h",increased
same,"Transcripts of p53 responsive genes p21, IGFBP3, and GADD45A",[12],induced by 3 in a dose-dependent fashion; also recorded: increased
same,Elevation of serum markers of liver and kidney damage (in words),[2],no elevation of these markers at the dose levels tested
same,DNA damage (genomic fragmentation) by comet assay,[13],no increase in genomic fragmentation; also recorded: did not result in increased DNA damage
same,"Organ toxicity by histopathology, overall",[3],no detectable toxicity
same,Alteration of liver and kidney serum markers (in words),[5],no histopathologic lesions consistent with toxicity or alterations in liver and kidney serum markers
same,"Histopathologic lesions, overall",[6]; [15],no histopathologic lesions consistent with toxicity
same,Hematologic changes (in words),[14],No significant hematologic changes
